Assay results as given in ChEMBL document CHEMBL1157370, “Efficacy of a novel rifamycin derivative, ABI-0043, against Staphylococcus aureus in an experimental model of foreign-body infection” (Antimicrob Agents Chemother, 2007).
≈ marks a conversion by molar mass, not a printed value.

Key:
[1] = Ratio of peak drug level in albino guinea pig cage fluid at 12.5 mg/kg, ip to MIC for Staphylococcus aureus ATCC 29213; assay type: functional; conditions: route intraperitoneal
Outline: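 The peak cage-fluid concentration after a single ip dose was divided by the MIC. MIC was determined by macrotube dilution in cation-adjusted Mueller-Hinton broth with an inoculum of 5 × 10^5 CFU/ml, read visually as the lowest concentration with no growth. Tests were run in triplicate and the median reported.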

[2] = Cmax in albino guinea pig cage fluid at 12.5 mg/kg, ip administered as single dose; assay type: ADME, organism-based, Cavia porcellus, Interstitial fluid; set-up: dose 12.5 mg/kg, route intraperitoneal
Outline: (§1)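 Noninfected guinea pigs with subcutaneous tissue cages received ip dosing, either a single dose or every 12 h for 4 days (multiple-dose values taken on day 4). Cage fluid was aspirated over 12 h, mixed with EDTA, centrifuged and stored at −20°C. Drug levels were measured by agar diffusion bioassay. Cmin was taken 12 h after dosing. Values are means ± SD from 12 aspirates.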

[3] = Cmax in albino guinea pig cage fluid at 3 mg/kg, ip administered as single dose; assay type: ADME, organism-based, Cavia porcellus, Interstitial fluid; set-up: dose 3 mg/kg, route intraperitoneal
Outline: (§2)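 Noninfected cage-bearing guinea pigs given one ip dose. Cage fluid aspirated over 12 h, mixed with EDTA and centrifuged. Levels measured in triplicate by agar diffusion bioassay with S. pneumoniae ATCC 49619 indicator (detection limit 0.0005 μg/ml). Cmin taken 12 h post-dose; means ± SD from 12 aspirates.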

[4] = Cmin in albino guinea pig cage fluid at 12.5 mg/kg, ip administered as single dose measured after 12 hrs; assay type: ADME, organism-based, Cavia porcellus; set-up: dose 12.5 mg/kg, route intraperitoneal; conditions: read-out: Cmin; outline: as §1
[5] = Cmin in albino guinea pig cage fluid at 3 mg/kg, ip administered as single dose measured after 12 hrs; assay type: ADME, organism-based, Cavia porcellus; set-up: dose 3 mg/kg, route intraperitoneal; conditions: read-out: Cmin; outline: as §2
Staphylococcus aureus [6] = test: Antibacterial activity against Staphylococcus aureus ATCC 29213 infected albino guinea pig tissue-cage infection model assessed as bacterial count at 12 mg/kg, ip administered every 12 hrs for 4 days measured during treatment period; assay type: functional; conditions: route intraperitoneal
Outline: (§3)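 Male albino guinea pigs (640–800 g) carrying four subcutaneous Teflon tissue cages; cages inoculated with 2 × 10^4 CFU S. aureus. Drug given ip in saline (5 ml total) every 12 h for 4 days, starting 24 h post-infection. Cage-fluid log10 CFU/ml measured on day 1 (baseline), day 4 before last dose (during treatment), and day 9 (5 days after treatment). ≥12 cages (3 animals) per regimen; mean reported.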

Staphylococcus aureus [7] = test: Antibacterial activity against Staphylococcus aureus ATCC 29213 infected albino guinea pig tissue-cage infection model assessed as bacterial count at 12 mg/kg, ip administered every 12 hrs for 4 days measured after treatment period; assay type: functional; conditions: route intraperitoneal; outline: as §3
Staphylococcus aureus [8] = test: Antibacterial activity against Staphylococcus aureus ATCC 29213 infected albino guinea pig tissue-cage infection model assessed as infection cure rate at 12.5 mg/kg, ip administered every 12 hrs for 4 days; assay type: functional; conditions: route intraperitoneal
Outline: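 Guinea pig tissue-cage S. aureus infection (2 × 10^4 CFU per cage), treated ip every 12 h for 4 days, starting 24 h after inoculation. Cages were explanted 5 days after treatment ended, vortexed in 10 ml TSB and incubated at 37°C. After 24 h, 50 μl was plated on sheep blood agar. Cure rate is the fraction of cages with no growth; at least 12 cages per regimen.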

Staphylococcus aureus [9] = test: Antibacterial activity against Staphylococcus aureus ATCC 29213 infected albino guinea pig tissue-cage infection model assessed as infection cure rate at 3 mg/kg, ip administered every 12 hrs for 4 days; assay type: functional; conditions: route intraperitoneal
Outline: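 Guinea pig subcutaneous Teflon tissue-cage model infected with 2 × 10^4 CFU S. aureus. Drug given ip every 12 h for 4 days from 24 h post-infection. Cages removed on day 9, vortexed in 10 ml TSB, incubated 24 h at 37°C and plated on sheep blood agar. Cure rate = fraction of cages with no growth; ≥12 cages per regimen.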

[10] = Cmax in albino guinea pig cage fluid at 12.5 mg/kg, ip administered every 12 hrs for 4 days; assay type: ADME, organism-based, Cavia porcellus, Interstitial fluid; set-up: dose 12.5 mg/kg, route intraperitoneal; outline: as §1
Staphylococcus aureus [11] = test: Antibacterial activity against Staphylococcus aureus ATCC 29213 by macrotube dilution method; assay type: functional
Outline: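 S. aureus from overnight culture, inoculum 5 × 10^5 CFU/ml, in cation-adjusted Mueller-Hinton broth; twofold? no—serial drug dilutions (tips changed each dilution) per CLSI macrotube method. MIC = lowest concentration with no visible growth. Run in triplicate, median reported.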

Staphylococcus aureus [12] = test: Antibacterial activity against Staphylococcus aureus ATCC 29213 assessed as logarithmic-growth-phase minimal bactericidal concentration after 24 hrs by macrotube dilution method; assay type: functional; conditions: ATCC 29213, 24 h
Outline: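 MBClog: cation-adjusted Mueller-Hinton broth, macrotube dilution, inoculum 5 × 10^5 CFU/ml taken from overnight culture; lowest concentration cutting initial count by >99.9% (3 log10 CFU/ml) after 24 h incubation. Run in triplicate, median reported.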

Staphylococcus aureus [13] = test: Antibacterial activity against Staphylococcus aureus ATCC 29213 assessed as stationary-growth-phase minimal bactericidal concentration after 24 hrs by macrotube dilution method; assay type: functional; conditions: ATCC 29213, 24 h
Staphylococcus aureus [14] = test: Ratio of MBC for Staphylococcus aureus ATCC 29213 during stationary-growth phase to logarithmic-growth phase
[15] = Ratio of peak drug level in albino guinea pig cage fluid at 12.5 mg/kg, ip to MBC for Staphylococcus aureus ATCC 29213 during stationary-growth phase; conditions: route intraperitoneal
[16] = Cmin in albino guinea pig cage fluid at 5 mg/kg, ip administered as single dose measured after 12 hrs; assay type: ADME, organism-based, Cavia porcellus; set-up: dose 5 mg/kg, route intraperitoneal; conditions: read-out: Cmin
Outline: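 Single ip dose to noninfected cage-bearing guinea pigs. Cage fluid EDTA-treated and centrifuged, then assayed with E. coli V6311/65 bioassay (detection limit 0.01 μg/ml). Trough measured 12 h after dosing; means ± SD from 12 aspirates.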

in vivo = conditions: guinea pig, cage fluid, ip, 5 mg/kg
Staphylococcus aureus [17] = test: Antibacterial activity against Staphylococcus aureus ATCC 29213 infected albino guinea pig tissue-cage infection model assessed as bacterial count at 12.5 mg/kg, ip administered every 12 hrs after 4 days; assay type: functional; conditions: route intraperitoneal
Outline: (§4)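 Male albino guinea pigs (640 to 800 g) carried four subcutaneous perforated Teflon cages. After two weeks, sterility was confirmed and each cage was inoculated percutaneously with 2 × 10^4 CFU S. aureus in 200 μl. Treatment began 24 h later: ip every 12 h for 4 days (8 doses). Quantitative cage-fluid cultures were taken on day 1, before the last dose (day 4) and 5 days after treatment (day 9). At least 12 cages (3 animals) per regimen.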

Staphylococcus aureus [18] = test: Antibacterial activity against Staphylococcus aureus ATCC 29213 infected albino guinea pig tissue-cage infection model assessed as bacterial count at 12.5 mg/kg, ip administered every 12 hrs after 5 days; assay type: functional; conditions: route intraperitoneal; outline: as §4

Question: For `CO[C@H]1/C=C/O[C@@]2(C)Oc3c(C)c(O)c4c(=O)c(c5oc6cc(N7CCN(C)CC7)cc(O)c6nc-5c4c3C2=O)NC(=O)/C(C)=C\C=C\[C@H](C)[C@H](O)[C@@H](C)[C@@H](O)[C@@H](C)[C@H](O)[C@@H]1C`, which Ratio [1] is on record?
Answer: 1130

Question: And the Cmax [2]?
Answer: 1130 ng/mL

Question: And the Cmax [3]?
Answer: 110 ng/mL

Question: What about the concentration at 12 h [4] of the same compound?
Answer: 140 ng/mL

Question: What about the concentration at 12 h [5] of the same compound?
Answer: 40 ng/mL

Question: And the log10CFU/ml (Staphylococcus aureus [6])?
Answer: 3.24

Question: What about the log10CFU/ml (Staphylococcus aureus [7]) of the same compound?
Answer: 1.57

Question: And the Activity (Staphylococcus aureus [8])?
Answer: 58%

Question: What about the Activity (Staphylococcus aureus [9]) of the same compound?
Answer: 8%

Question: And the Cmax [10]?
Answer: 820 ng/mL

Question: What about the MIC (Staphylococcus aureus [11]) of the same compound?
Answer: 0.001 µg/mL (≈ 0.00117 µM)

Question: And the MBC (Staphylococcus aureus [12])?
Answer: 0.008 µg/mL (≈ 0.00934 µM)

Question: What about the MBC (Staphylococcus aureus [13]) of the same compound?
Answer: 0.25 µg/mL (≈ 0.292 µM)

Question: What about the Ratio (Staphylococcus aureus [14]) of the same compound?
Answer: 31.3

Question: And the Ratio [15]?
Answer: 4.52

Question: What does the source list for `C[C@H]1COc2c(N3CCN(C)CC3)c(F)cc3c(=O)c(C(=O)O)cn1c23.C[C@H]1COc2c(N3CCN(C)CC3)c(F)cc3c(=O)c(C(=O)O)cn1c23.O` [LEVOFLOXACIN]?
Answer: concentration at 12 h [16]: 10 ng/mL; MIC (Staphylococcus aureus [11]): 0.16 µg/mL; MBC (Staphylococcus aureus [12]): 0.32 µg/mL; MBC (Staphylococcus aureus [13]): 40 µg/mL; Cmax (in vivo): 970 ng/mL; Ratio (Staphylococcus aureus [14]): 125

Question: For `CO[C@H]1/C=C/O[C@@]2(C)Oc3c(C)c(O)c4c(O)c(c(/C=N/N5CCN(C)CC5)c(O)c4c3C2=O)NC(=O)/C(C)=C\C=C\[C@H](C)[C@H](O)[C@@H](C)[C@@H](O)[C@@H](C)[C@H](OC(C)=O)[C@@H]1C` [RIFAMPIN], which concentration at 12 h [4] is on record?
Answer: 140 ng/mL

Question: And the log10CFU/ml (Staphylococcus aureus [17])?
Answer: 3.68

Question: And the log10CFU/ml (Staphylococcus aureus [18])?
Answer: 1.43

Question: And the Activity (Staphylococcus aureus [8])?
Answer: 46%

Question: And the Cmax [10]?
Answer: 610 ng/mL

Question: And the MIC (Staphylococcus aureus [11])?
Answer: 0.016 µg/mL (≈ 0.0194 µM)

Question: What about the MBC (Staphylococcus aureus [12]) of the same compound?
Answer: 0.8 µg/mL (≈ 0.972 µM)

Question: What about the MBC (Staphylococcus aureus [13]) of the same compound?
Answer: 3.6 µg/mL (≈ 4.37 µM)
